Measurements from ChEMBL document CHEMBL1275283, “Synthesis and evaluation of novel stearoyl-CoA desaturase 1 inhibitors: 1'-{6-[5-(pyridin-3-ylmethyl)-1,3,4-oxadiazol-2-yl]pyridazin-3-yl}-3,4-dihydrospiro[chromene-2,4'-piperidine] analogs” (Eur J Med Chem, 2010).
Converted amounts (≈) assume the structure as drawn. The source made the active and inactive calls. The calls are words filed in the database; no cut-off is given here.

Key:
[1] = molecular target: T1, Acyl-CoA desaturase 1 (Mus musculus, UniProt P13516); experiment: Inhibition of SCD1 in mouse microsome assessed as reduction in conversion of [14C]stearic acid to [14C]oleic acid after 30 mins; assay type: microsomes
T1 sequence (P13516 whole entry): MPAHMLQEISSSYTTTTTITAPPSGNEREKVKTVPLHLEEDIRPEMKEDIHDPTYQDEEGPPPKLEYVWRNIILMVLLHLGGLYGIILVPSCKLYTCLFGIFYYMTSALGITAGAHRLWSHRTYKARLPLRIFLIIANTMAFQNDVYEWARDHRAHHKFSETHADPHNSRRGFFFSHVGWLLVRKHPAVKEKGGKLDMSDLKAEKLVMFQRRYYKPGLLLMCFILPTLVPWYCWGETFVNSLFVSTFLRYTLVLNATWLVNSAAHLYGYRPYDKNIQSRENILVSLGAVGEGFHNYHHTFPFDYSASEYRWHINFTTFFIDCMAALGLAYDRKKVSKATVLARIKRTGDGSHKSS

[2] = molecular target: T2, Stearoyl-CoA desaturase (Homo sapiens, UniProt O00767); experiment: Inhibition of human SCD1 expressed in HEK293A cells assessed as reduction in conversion of [14C]stearic acid to [14C]oleic acid after 30 mins; assay type: cell-based, HEK293-A
T2 sequence (O00767 whole entry): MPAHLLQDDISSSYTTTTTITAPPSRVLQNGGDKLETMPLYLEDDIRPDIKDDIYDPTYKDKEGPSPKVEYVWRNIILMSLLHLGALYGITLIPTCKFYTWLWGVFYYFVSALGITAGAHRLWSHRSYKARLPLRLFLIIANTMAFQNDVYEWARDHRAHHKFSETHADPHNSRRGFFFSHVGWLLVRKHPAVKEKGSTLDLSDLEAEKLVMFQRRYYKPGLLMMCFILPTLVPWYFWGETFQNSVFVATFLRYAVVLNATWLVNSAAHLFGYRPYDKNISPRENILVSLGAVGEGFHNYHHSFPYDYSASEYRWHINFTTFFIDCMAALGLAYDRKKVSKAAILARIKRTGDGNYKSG
Method in brief: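 293A cells stably expressing human SCD1 (G418-selected) grown to confluence in DMEM + 10% FBS. Cells preincubated with compound 30 min, then given 0.1 µCi [14C]stearate for 4 h. Lipids saponified in KOH, separated by AgNO3-TLC, and the [14C]oleate/[14C]stearate ratio used as activity. IC50 derived from this read-out.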

[3] = molecular target: T2, Stearoyl-CoA desaturase; experiment: Inhibition of SCD1 in HEK293A cell microsomes assessed as reduction in conversion of [14C]stearic acid to [14C]oleic acid after 30 mins; parameters: species or system HEK293-A, Microsome
[4] = test system: Mus musculus; experiment: Inhibition of liver SCD1 activity in po dosed db/db mouse assessed as reduction in conversion of [14C]stearic acid to [14C]oleic acid; assay type: functional; details: read-out: ID50 (the source's name)
Method in brief: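 Seven-week-old male db/db mice dosed by oral gavage 2 h before i.p. [14C]stearate (100 µCi/kg in saline with 2% BSA). Livers harvested 1 h later and homogenized in cold PBS. Saponified homogenate analyzed by AgNO3-TLC for the [14C]oleate/[14C]stearate ratio. ID50 is the dose giving 50% inhibition.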

[5] = Aqueous solubility of the compound at neutral JP-2 solution of pH 6.8 by HPLC analysis; assay type: physicochemical
Method in brief: (§1)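 Solubility measured in purchased aqueous acidic JP-1 (pH 1.2) or neutral JP-2 (pH 6.8) media. Samples analyzed by HPLC, with UV peak area compared to a calibration standard of 250 µM compound in CH3CN/water 1:1. Means of at least two experiments.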

[6] = Half life in C57BL/6J mouse at 20 mg/kg, po; assay type: ADME, organism-based; parameters: dose 20 mg/kg, route oral; details: in vivo
Method in brief: (§2)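 Oral gavage via intubation tube at 20 mg/kg in propylene glycol/Tween 4:1, n = 3 C57BL/6J mice. Plasma sampled up to 8 h after dosing. Values are arithmetic means of at least two experiments.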

[7] = test system: Mus musculus; experiment: Inhibition of delta-(9)-desaturase in C57BL/6J mouse assessed as reduction in plasma desaturation index (C18:1/C18:0) at 0.3 mg/kg, po QD for 7 days measured post last dose; assay type: functional; details: 168 h
Method in brief: (§3)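 Nine-week-old male C57BL/6J mice on a high-carbohydrate diet (77.8 kcal% carbohydrate) for 7 days. Oral gavage once daily each evening at 0.3, 1, 3 or 10 mg/kg in propylene glycol/Tween 80 (4/1); n = 4. Serum taken the morning after the seventh dose, saponified in methanolic KOH and extracted with hexane. Index is oleate/stearate.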

[8] = Oral bioavailability in C57BL/6J mouse at 20 mg/kg up to 8 hrs; assay type: ADME, organism-based; details: in vivo
Method in brief: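 Bioavailability derived from plasma exposure after oral dosing (20 mg/kg, PG/Tween 4:1 by intubation tube, n = 3) and intravenous tail-vein dosing (5 mg/kg, DMA/Tween80/saline 10:10:80, n = 2) in C57BL/6J mice. Plasma sampled up to 8 h.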

[9] = test system: Mus musculus; experiment: Inhibition of delta-(9)-desaturase in C57BL/6J mouse assessed as reduction in plasma desaturation index (C18:1/C18:0) at 1 mg/kg, po QD for 7 days measured post last dose; assay type: functional, organism-based; parameters: dose 1 mg/kg; method in brief: as §3
[10] = test system: Mus musculus; experiment: Toxicity in C57BL/6J mouse assessed change in organ morphology up to 10 mg/kg, po QD for 7 days measured post last dose by autopsy; assay type: organism-based; parameters: dose 10 mg/kg, route oral; details: in vivo, 168 h
[11] = test system: Mus musculus; experiment: Inhibition of delta-(9)-desaturase in po dosed C57BL/6J mouse assessed as reduction in plasma desaturation index (C18:1/C18:0) QD for 7 days measured post last dose; assay type: functional, organism-based; method in brief: as §3
[12] = test system: Mus musculus; experiment: Toxicity in C57BL/6J mouse assessed change in size of […] at 3 to 10 mg/kg, po QD for 7 days measured post last dose; assay type: organism-based; parameters: dose 3-10 mg/kg, route oral; details: in vivo, 168 h
[13] = Tmax in C57BL/6J mouse at 20 mg/kg, po; assay type: ADME, organism-based; parameters: dose 20 mg/kg, route oral; details: in vivo; method in brief: as §2
[14] = test system: Mus musculus; experiment: Inhibition of delta-(9)-desaturase in C57BL/6J mouse assessed as reduction in plasma desaturation index (C18:1/C18:0) at 10 mg/kg, po QD for 7 days measured post last dose; assay type: functional; details: 168 h; method in brief: as §3
[15] = Clearance in C57BL/6J mouse at 5 mg/kg, iv up to 8 hrs; assay type: ADME, organism-based; parameters: dose 5 mg/kg, route intravenous; details: in vivo
Method in brief: (§4)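 Single intravenous tail-vein injection, 5 mg/kg in DMA/Tween80/saline 10:10:80, C57BL/6J mice (n = 2). Plasma collected up to 8 h post-dose. Means of at least two experiments.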

[16] = molecular target: Cytochrome P450 2C19 (Homo sapiens, UniProt P33261); experiment: Inhibition of CYP2C19; assay type: ADME
Chain of Cytochrome P450 2C19 (P33261 whole entry): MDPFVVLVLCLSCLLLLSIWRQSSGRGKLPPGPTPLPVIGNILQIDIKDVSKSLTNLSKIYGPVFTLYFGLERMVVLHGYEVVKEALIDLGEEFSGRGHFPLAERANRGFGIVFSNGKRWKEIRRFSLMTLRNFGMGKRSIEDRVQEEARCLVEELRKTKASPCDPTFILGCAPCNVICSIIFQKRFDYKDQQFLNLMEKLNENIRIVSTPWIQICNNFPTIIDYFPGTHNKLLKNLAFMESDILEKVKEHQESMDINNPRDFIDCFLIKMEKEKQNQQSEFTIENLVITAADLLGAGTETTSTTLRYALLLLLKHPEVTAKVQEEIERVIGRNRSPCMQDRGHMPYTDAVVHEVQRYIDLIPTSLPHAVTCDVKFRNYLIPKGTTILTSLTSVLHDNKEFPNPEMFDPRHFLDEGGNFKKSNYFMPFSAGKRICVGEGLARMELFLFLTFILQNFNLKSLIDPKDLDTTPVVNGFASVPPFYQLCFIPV

[17] = Metabolic stability of the compound in mouse liver microsomes after 30 mins; assay type: ADME, Microsome; details: read-out: Stability
Method in brief: (§5)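 Stability reported as % parent remaining after 30 min incubation with murine or human liver microsomes. Means of at least two experiments.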

[18] = molecular target: Cytochrome P450 2D6 (Homo sapiens, UniProt P10635); experiment: Inhibition of CYP2D6; assay type: ADME
Chain of Cytochrome P450 2D6 (P10635 whole entry): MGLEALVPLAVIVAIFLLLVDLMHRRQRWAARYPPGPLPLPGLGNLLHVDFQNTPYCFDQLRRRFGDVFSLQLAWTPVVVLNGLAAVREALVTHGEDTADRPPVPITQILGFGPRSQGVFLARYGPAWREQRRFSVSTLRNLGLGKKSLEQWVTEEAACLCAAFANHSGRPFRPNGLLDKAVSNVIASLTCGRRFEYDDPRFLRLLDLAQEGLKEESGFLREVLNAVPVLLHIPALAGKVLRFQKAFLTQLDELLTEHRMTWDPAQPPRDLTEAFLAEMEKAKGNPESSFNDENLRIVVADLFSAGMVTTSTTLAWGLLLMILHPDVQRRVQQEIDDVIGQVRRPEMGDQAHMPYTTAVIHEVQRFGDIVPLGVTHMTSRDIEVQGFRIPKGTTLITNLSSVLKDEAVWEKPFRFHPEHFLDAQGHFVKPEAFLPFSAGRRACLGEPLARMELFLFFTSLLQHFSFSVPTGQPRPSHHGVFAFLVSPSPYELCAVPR

[19] = Metabolic stability of the compound in human liver microsomes after 30 mins; assay type: ADME, Microsome; details: read-out: Stability; method in brief: as §5
[20] = AUC (0 to 8 hrs) in C57BL/6J mouse at 20 mg/kg, po; assay type: ADME, organism-based; parameters: time < 8 hr, dose 20 mg/kg, route oral; details: plasma; method in brief: as §2
[21] = molecular target: Cytochrome P450 2C9 (Homo sapiens, UniProt P11712); experiment: Inhibition of CYP2C9; assay type: ADME
Chain of Cytochrome P450 2C9 (P11712 whole entry): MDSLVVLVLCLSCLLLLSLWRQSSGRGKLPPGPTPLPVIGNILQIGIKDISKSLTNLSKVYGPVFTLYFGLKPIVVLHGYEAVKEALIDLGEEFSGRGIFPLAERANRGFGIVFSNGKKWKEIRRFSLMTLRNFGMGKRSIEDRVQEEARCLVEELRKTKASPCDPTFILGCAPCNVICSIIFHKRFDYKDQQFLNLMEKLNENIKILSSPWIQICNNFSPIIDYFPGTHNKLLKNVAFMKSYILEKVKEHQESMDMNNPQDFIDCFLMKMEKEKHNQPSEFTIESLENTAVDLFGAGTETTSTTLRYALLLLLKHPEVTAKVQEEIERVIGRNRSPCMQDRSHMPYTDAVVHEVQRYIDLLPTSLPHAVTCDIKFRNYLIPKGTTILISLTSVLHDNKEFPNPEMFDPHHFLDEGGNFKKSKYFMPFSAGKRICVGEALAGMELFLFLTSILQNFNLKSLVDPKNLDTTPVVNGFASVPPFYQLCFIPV

[22] = Aqueous solubility of the compound at acidic JP-1 solution of pH 1.2 by HPLC analysis; assay type: physicochemical; method in brief: as §1
[23] = Cmax in C57BL/6J mouse at 20 mg/kg, po up to 8 hrs; assay type: ADME, organism-based; parameters: dose 20 mg/kg, route oral; details: in vivo; method in brief: as §2
[24] = molecular target: T3, Cytochrome P450 1A2 (Homo sapiens, UniProt P05177); experiment: Inhibition of CYP1A2; assay type: ADME
T3 sequence (P05177 whole entry): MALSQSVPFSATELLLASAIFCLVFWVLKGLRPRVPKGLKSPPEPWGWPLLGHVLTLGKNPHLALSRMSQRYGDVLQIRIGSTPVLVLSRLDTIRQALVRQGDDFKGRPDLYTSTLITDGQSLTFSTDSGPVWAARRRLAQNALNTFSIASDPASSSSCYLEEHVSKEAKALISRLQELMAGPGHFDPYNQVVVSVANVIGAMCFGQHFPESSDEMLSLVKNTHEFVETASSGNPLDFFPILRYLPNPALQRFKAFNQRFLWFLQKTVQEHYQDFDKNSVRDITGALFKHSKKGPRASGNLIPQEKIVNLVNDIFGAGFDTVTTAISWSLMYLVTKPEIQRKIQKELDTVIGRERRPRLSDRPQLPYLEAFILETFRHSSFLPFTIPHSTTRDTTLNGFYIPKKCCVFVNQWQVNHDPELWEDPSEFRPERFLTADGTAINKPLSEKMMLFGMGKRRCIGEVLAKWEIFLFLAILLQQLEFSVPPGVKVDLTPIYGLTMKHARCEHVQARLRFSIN

[25] = Half life in C57BL/6J mouse at 5 mg/kg, iv; assay type: ADME, organism-based; parameters: dose 5 mg/kg, route intravenous; details: in vivo; method in brief: as §4
[26] = test system: Mus musculus; experiment: Toxicity in C57BL/6J mouse assessed as abnormalities in skin at 10 mg/kg, po QD for 7 days measured post last dose; assay type: organism-based; parameters: dose 10 mg/kg, route oral; details: in vivo, 168 h
[27] = molecular target: Cytochrome P450 3A4 (Homo sapiens, UniProt P08684); experiment: Inhibition of CYP3A4; assay type: ADME
Chain of Cytochrome P450 3A4 (P08684 whole entry): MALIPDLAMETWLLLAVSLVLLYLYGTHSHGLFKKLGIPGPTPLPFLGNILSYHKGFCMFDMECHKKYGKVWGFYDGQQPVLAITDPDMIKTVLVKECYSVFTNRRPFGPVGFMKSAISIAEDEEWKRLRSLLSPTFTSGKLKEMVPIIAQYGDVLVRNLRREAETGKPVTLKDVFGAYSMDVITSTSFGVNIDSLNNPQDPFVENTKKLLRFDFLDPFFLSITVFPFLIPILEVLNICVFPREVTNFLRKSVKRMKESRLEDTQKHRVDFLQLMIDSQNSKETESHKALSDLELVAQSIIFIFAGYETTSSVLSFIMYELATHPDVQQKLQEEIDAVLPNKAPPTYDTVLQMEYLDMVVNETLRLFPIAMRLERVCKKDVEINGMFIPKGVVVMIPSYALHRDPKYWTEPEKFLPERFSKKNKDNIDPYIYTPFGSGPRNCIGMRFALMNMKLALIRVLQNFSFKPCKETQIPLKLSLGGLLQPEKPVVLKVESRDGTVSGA

[28] = Volume of distribution in C57BL/6J mouse at 5 mg/kg, iv up to 8 hrs; assay type: ADME, organism-based; parameters: dose 5 mg/kg, route intravenous; details: in vivo; method in brief: as §4
[29] = test system: Mus musculus; experiment: Toxicity in C57BL/6J mouse assessed occurrence of mild eye fissures at 3 to 10 mg/kg, po QD for 7 days measured post last dose; assay type: organism-based; parameters: dose 3-10 mg/kg, route oral; details: in vivo, 168 h
[30] = test system: Mus musculus; experiment: Toxicity in C57BL/6J mouse assessed change in size of Harderian gland at 3 to 10 mg/kg, po QD for 7 days measured post last dose; assay type: organism-based; parameters: dose 3-10 mg/kg, route oral; details: in vivo, 168 h
[31] = molecular target: T2, Stearoyl-CoA desaturase; experiment: Inhibition of human SCD1
Method in brief: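 Microsomes from 293A cells as the human SCD1 source, preincubated with compound for 10 min at room temperature. Reaction run 60 min at 37 °C in pH 7.4 phosphate buffer with ATP 1 mM, NADH 1.25 mM, CoA and [14C] stearate. Product saponified and separated on AgNO3-TLC. Activity is the [14C] oleate/stearate ratio. IC50 by linear regression; mean of ≥2 experiments.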

SMILES | IC50 [1] [nM] | IC50 [2] [nM] | IC50 [3] [nM] | solubility [5] [µM] | half-life [6] [min] | Tmax [13] [min] | AUC(0-t) at 8 h [20] [ng·h/mL] | solubility [22] [µM] | Cmax [23] [ng/mL] | ED50 [4] [mg/kg] | other results
Fc1ccc(F)c2c1CCC1(CCN(c3ccc(-c4nnc(Cc5cccnc5)o4)nn3)CC1)O2 | 0.5 | 1 | 0.1 | – | – | – | – | – | – | < 2 | –
c1cncc(Cc2nnc(-c3ccc(N4CCC5(CCc6ccccc6O5)CC4)nn3)o2)c1 | 2 | 4 | 1 | 4.2 (≈ 1.85 µg/mL) | 48 | 60 | 2400 | 92 (≈ 40.5 µg/mL) | 1300 | 2 | –

More lines, main results first:

IC50 [1] [nM] | IC50 [2] [nM] | IC50 [3] [nM] | solubility [5] [µM] | half-life [6] [min] | Tmax [13] [min] | AUC(0-t) at 8 h [20] [ng·h/mL] | solubility [22] [µM] | Cmax [23] [ng/mL] | SMILES | ED50 [4] [mg/kg] | other results
2 | 0.7 | 0.3 | < 0.5 | 60 | 78 | 6800 | > 100 | 2900 | Fc1cccc2c1CCC1(CCN(c3ccc(-c4nnc(Cc5cccnc5)o4)nn3)CC1)O2 | 0.6 | inhibition in vivo at 0.3 mg/kg [7]: 32%; bioavailability [8]: > 95%; inhibition [9]: Active; Activity [10]: Non-toxic; inhibition [11]: Dose-dependent effect; Activity [12]: Non-toxic; inhibition in vivo at 10 mg/kg [14]: 66%; clearance [15]: 53 mL/min/kg; IC50 [16]: 14000 nM; remaining at 0.5 h [17]: 51%; IC50 [18]: 27000 nM; remaining at 0.5 h [19]: 65%; IC50 [21]: 3000 nM; IC50 [24]: 18000 nM; half-life [25]: 24 min; Activity [26]: Non-toxic; IC50 [27]: 1600 nM; Vd [28]: 1.3 L/kg; Activity [29]: Toxic; Activity [30]: Non-toxic
0.06 | – | 0.03 | < 0.5 | – | – | – | 88 (≈ 44.7 µg/mL) | – | FC(F)(F)c1cccc2c1CCC1(CCN(c3ccc(-c4nnc(Cc5cccnc5)o4)nn3)CC1)O2 | 0.4 | IC50 [31]: 0.03 nM
0.04 | 1 | 0.06 | < 0.5 | 42 | 48 | 1400 | > 50 | 690 | Clc1cccc2c1CCC1(CCN(c3ccc(-c4nnc(Cc5cccnc5)o4)nn3)CC1)O2 | 1 | –
